Compounds with a hit are over-represented: about 3.1% of the library has one in this group of screens.
OX1R antag-1: OX1R (HCRTR1) antagonists, primary screen, fluorescence, CHO/OX1R cells, Fluo-8 calcium, orexin A | Fluo-8 calcium fluorescence | AID 434989, 2010 | Orexin/Hypocretin receptor type 1 (Homo sapiens), O43613 | inhibition, % at 5 µM | 0.43% of 330,000 active;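 active = inhibition above its plate's threshold, mean inhibition of all tested compounds on the plate plus 3 SD, cut at about 37% in these data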;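 also: 0% = orexin A challenge wells and 100% = SB-334867-A antagonist wells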
GalR3 antagonist: GalR3 antagonists in HEK293 cells, primary screen, cell-based, fluorescence readout | 0.44% of 360,000 active | inhibition, % at 3 µM | AID 651719, 2012 | HEK293 GalR3-CNG cAMP membrane potential fluorescence; galR3 body fused to GalR1 C-terminus;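 active = inhibition above the screen-wide average plus 3 SD, cut at about 13% in these data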;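 also: forskolin and galanin both at EC90 stimulate the cells; cAMP rise reported by CNG channel membrane potential dye signal; 0% = forskolin plus galanin with DMSO and 100% = forskolin alone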
Target sequence (O60755 1-299 limits assumed): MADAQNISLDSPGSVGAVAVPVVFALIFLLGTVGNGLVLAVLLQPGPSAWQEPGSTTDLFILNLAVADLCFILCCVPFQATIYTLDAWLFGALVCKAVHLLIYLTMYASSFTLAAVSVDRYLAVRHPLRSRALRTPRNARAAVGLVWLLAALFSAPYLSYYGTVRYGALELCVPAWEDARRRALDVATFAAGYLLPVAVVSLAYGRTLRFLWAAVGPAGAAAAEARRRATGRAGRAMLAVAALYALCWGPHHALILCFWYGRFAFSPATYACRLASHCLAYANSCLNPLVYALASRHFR
CHO parental Ca: ATP-evoked calcium signal inhibitors, parental CHO, primary screen, counter-screen for OX1R antagonist project, cell-based, fluorescence, Fluo-8 calcium dye; parental CHO-K1, ATP-induced calcium, Fluo-8 fluorescence; inhibition, % at 5.6 µM; 0.63% of 330,000 active;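 active = inhibition above that plate's mean sample inhibition plus 3 SD, cut at about 26% in these data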;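 also: 0% = ATP-challenged DMSO wells and 100% = DMSO wells without ATP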
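Material: Parental CHO cells | Reagent: ATP | Compound dosing: Single nominal dose of 5.6 µM per compound | Detection: Intracellular calcium via Fluo-8 no-wash fluorescent dye | Read-out: % inhibition of ATP-induced calcium mobilization | Benchmarks: Low control ATP plus DMSO, high control DMSO only | Replicates: Singlicate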
GPR7 antag: GPR7 receptor antagonists, primary screen, cell-based, fluorescence, single concentration; 1.1% of 290,000 active; GPR7-expressing cells, fluorescence antagonist assay; inhibition, % at 4.4 µM; Neuropeptides B/W receptor type 1 (Homo sapiens), P48145; in the data active = inhibition above about 16%, passing the limit was not always enough;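 also: cells stimulated with the agonist NPW; 0% = agonist with vehicle and 100% = vehicle without agonist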
Target sequence (P48145 whole entry, looked up): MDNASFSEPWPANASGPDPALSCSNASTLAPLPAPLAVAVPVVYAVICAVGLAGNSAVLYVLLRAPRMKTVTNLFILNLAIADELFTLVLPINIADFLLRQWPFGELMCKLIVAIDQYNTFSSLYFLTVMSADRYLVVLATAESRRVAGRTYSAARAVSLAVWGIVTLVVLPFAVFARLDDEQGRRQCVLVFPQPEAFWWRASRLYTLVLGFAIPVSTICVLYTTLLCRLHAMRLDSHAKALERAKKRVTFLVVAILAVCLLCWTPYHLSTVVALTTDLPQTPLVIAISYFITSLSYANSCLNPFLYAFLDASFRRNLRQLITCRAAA
OX1R antag-2: antagonists of human orexin 1 receptor (OX1R). OX1R-expressing cells, FRET antagonist read-out. inhibition, % at 6.6 µM. 1.8% of 330,000 active. Orexin/Hypocretin receptor type 1 (Homo sapiens), O43613; in the data active = inhibition mostly above about 38%, no sharp cut-off; inactive = mostly below about 40%;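 also: 0% = agonist challenge alone and 100% = reference antagonist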
GPR7 antag conf: GPR7 receptor antagonists, confirmation, cell-based, fluorescence, single concentration; inhibition, % at 4.4 µM; shares compounds with GPR7 antag; AID 1952, 2009; 52% of 2,400 active; GPR7-expressing cells, calcium fluorescence antagonist mode; in the data active = inhibition above about 24%;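 also: stimulated with the GPR7 agonist NPW; 0% = agonist plus vehicle and 100% = vehicle alone without agonist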
MCHR1 antag: MCHR1 antagonists in cells, counter-screen for GPR7 antagonist project, cell-based, fluorescence, human. shares compounds with GPR7 antag. MCHR1-expressing cells, fluorescence antagonist assay. inhibition, % at 4.4 µM. 62% of 2,400 active. AID 2148, 2009; in the data active = inhibition above about 22%;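 also: 0% = vehicle with agonist and 100% = vehicle without agonist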
* marks the source's active call; other numbers are inactive results; · = no result given.

SMILES	OX1R antag-1	GalR3 antagonist	CHO parental Ca	GPR7 antag	OX1R antag-2	GPR7 antag conf	MCHR1 antag
N#Cc1nc(COc2ccc(F)cc2)oc1N1CCN(Cc2ccccc2)CC1	0	-3	-16	35*	50	33*	52*
CC(c1ccccc1C(O)(c1ccccc1)c1ccccc1)N(C)C (stereo unspecified)	32	-9	30*	68*	5	92*	96*
COc1cccc(C(=O)Nc2ccc3c(c2)CCCN3C(=O)c2cccs2)c1OC	-22	0	-20	-13	30	·	·
O=C(NC(Cc1ccccc1)C(=O)N1CCN(S(=O)(=O)c2ccccc2)CC1)c1ccccc1 (stereo unspecified)	-10	1	-29	22*	23	-8	4
Oc1nc(Nc2cccc(Cl)c2)sc1/C=C1\C=Nc2ccccc21	-12	-10	-7	4	67	·	·
S=C(c1cn(CCOc2ccccc2)c2ccccc12)N1CCCC1	9	-2	-11	14	34	·	·
CCOc1ccc(OCCCC(=O)ON=C(N)c2ccccc2C)cc1	-9	-6	-22	·	7	·	·
Cc1oc(C(C)(C)C)cc1C(=O)Nc1cccc(/C=C/C(=O)O)c1	-3	3	-7	2	12	·	·
CN1CCN(c2ccc(Cl)cc2NC(=O)c2cccc(S(=O)(=O)N(C)C)c2)CC1	-30	-5	-19	24*	6	16	13
CC(C)NC(=O)CCc1nc2cccnc2n1-c1ccccc1	2	-8	-16	56*	2	-4	-5
COc1ccc(C(=O)Nc2cc(OC)ccc2OC)cc1	-24	2	-15	2	27	·	·
CC(=O)N(Cc1ccco1)C1(C(=O)NC2CCCCC2)CCCCC1	-20	-7	-9	16	15	·	·
Cc1cc2nc3c(=O)n(CCc4ccccc4)c(=O)[nH]c3nc2cc1N	18	1	30	-1	16	·	·
FC(F)C(F)(F)c1cc(-c2ccc(Cl)cc2)n[nH]1	73*	1	56*	30*	2	32*	44*
CC1(c2ccc(OC(F)F)cc2)NC(=O)N(CC(=O)Nc2cccc(F)c2)C1=O (stereo unspecified)	67*	-1	53*	94*	11	93*	92*
Cc1cc(C)n2[nH]c(=O)c(N=Nc3cccc(Cl)c3)c2n1	-25	-2	-7	-7	55	·	·
Cc1ccc(S(=O)(=O)Nc2ccc(Cl)cc2O)cc1	·	-3	·	·	·	·	·
O=C(CSc1ccc2c(c1)OCCO2)NCc1ccccc1	5	-6	-6	2	13	·	·
CC(C)Cc1cc(C(=O)N2CCCC(CO)(Cc3ccc(F)cc3F)C2)n[nH]1 (stereo unspecified)	-29	1	-29	·	10	·	8
NS(=O)(=O)c1ccc(CCNC(=O)COC(=O)CC(c2ccccc2)c2ccccc2)cc1	-21	-3	-7	52*	24	2	69*
O=C(O)c1c2c(nc3ccccc13)/C(=C/c1cccc([N+](=O)[O-])c1)CCC2	-7	-5	2	-14	36	·	·
COC(=O)c1cc(S(=O)(=O)NCCCN2CCCC2=O)cn1C	-5	-2	-1	-2	16	·	·
CCc1ccc(CN2CCC(n3nccc3NC(=O)c3ccccc3C)CC2)cc1	-38	-4	-15	27*	28	10	26*
CSCCC(NC(=O)c1ccco1)C(=O)OC(C)C(=O)NC(=O)NC1CCCCC1 (stereo unspecified)	1	0	-19	29*	19	23	48*
COc1ccc2nc(SC(C)C(=O)NC3CCCC3)[nH]c2c1 (stereo unspecified)	·	12	·	·	·	·	·
SMILES	OX1R antag-1	GalR3 antagonist	CHO parental Ca	GPR7 antag	OX1R antag-2	GPR7 antag conf	MCHR1 antag
COc1cccc(CNC(=O)C2=Cc3cccc(OC)c3OC2)c1	-39	5	-14	33*	6	4	21
CCN1CCN(c2c(Cl)cccc2NC(=O)c2ccc([N+](=O)[O-])o2)CC1	-14	-5	-15	28*	56*	34*	34*
Cc1ccc(NC(=O)Nc2ccc(F)cc2)cc1Cl	36	-5	41*	28*	61	9	52*
COC(=O)CN1C(=O)N/C(=C/c2cc(OC)c(OC)cc2C)C1=O	-1	-3	-6	4	7	·	·
COc1cc(CNC2CCCC2)cc(Cl)c1OCc1ccccc1Cl	6	·	2	9	13	·	·
Cc1ccc(C)c(CN2CCC(CNC(=O)Nc3ccc(F)c(Cl)c3)CC2)c1	-17	-13	5	38*	-10	40*	68*
Cc1ccccc1C(=O)Nc1ccc2c(c1)CCCN2C(=O)c1cccs1	-14	-8	-16	25*	20	16	35*
Cc1cc2c(cc(C(=O)N3CCC(C(=O)N4CCCC4)CC3)n2Cc2c(F)cccc2Cl)o1	-34	·	-3	27*	2	20	12
N=c1n(CCN2CCCCC2)c2ccccc2n1CC(=O)c1ccc(Cl)c(Cl)c1	-13	4	-29	13	18	·	·
C=C1C(=O)CC2=C1[C@](Cc1ccc(F)cc1)(C(=O)OC)N(C(=O)c1ccccc1)C2	·	-5	·	·	·	·	·
CC(=O)Nc1ccc(OCCC[n+]2ccccc2)cc1	-7	-3	-7	4	10	·	·
CCOc1cc(CNC2CCCC2)cc(Cl)c1OCc1ccc(F)cc1	6	-8	12	25*	20	49*	54*
Cc1cc(Cl)ccc1OC(C)C(=O)N1CCCN(C(=O)C(C)Oc2ccc(Cl)cc2C)CC1 (stereo unspecified)	14	-10	-19	32*	32	63*	71*

Bioassay records (PubChem BioAssay)
